# Only some compounds are listed: those with a hit (about 2.9% of all), similar ones and a draw of the others.
# MEKK2 WT-MEK5 = modulators of MEK5 binding to wildtype MEKK2, primary screen, biochemical, multiplex bead flow cytometry, Alexa488-MEK5. Mitogen-activated protein kinase kinase kinase 2 (Homo sapiens), Q9Y2U5. Alexa488-MEK5 binding to MEKK2 WT; actives lie on both sides. binding response (% of control), % at 10 µM. 1.1% of 290,000 active. AID 1531, 2009; in the data active = binding response below about 67% or above about 130%
# ATG4B inh = ATG4B protease inhibitors, primary screen, biochemical, fluorescence, uHTS. AID 504462, 2011. 0.51% of 340,000 active. ATG4B cleavage of LC3-PLA2, NBD-HPC fluorescence, 1 h. inhibition, % at 8.33 µM. Cysteine protease ATG4B (Homo sapiens), Q9Y4P1; in the data active = inhibition above about 40%
# MEKK2 mut-MEK5 = MEK5 binding signal on mutant MEKK2 PB1, primary screen, biochemical, multiplex bead flow cytometry, Alexa488-MEK5; percent response, % at 10 µM; AID 1530, 2009; Alexa488-MEK5 binding to MEKK2 mutant; 0.35% of 290,000 active; in the data active = percent response above about 24%, passing the limit was not always enough
# MEKK3 PB1 HTS = modulators of MEKK3-MEK5 PB1 binding, primary screen, biochemical, wildtype MEKK3, multiplex bead flow cytometry, Alexa488-MEK5. 1.4% of 290,000 active. bead-based flow cytometry, Alexa488-MEK5 binding to MEKK3; actives lie on both sides; 0 = blocked by unlabeled MEK5, 100 = vehicle. Mitogen-activated protein kinase kinase kinase 3 (Homo sapiens), Q99759. binding response (% of control), % at 10 µM;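 active = binding response more than 3 SD above or below the average of its plate-row segment, actives on both sides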;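 also: Alexa488 bead fluorescence after subtracting the streptavidin-only scavenger bead signal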
# Target sequence (Q99759 whole entry, looked up): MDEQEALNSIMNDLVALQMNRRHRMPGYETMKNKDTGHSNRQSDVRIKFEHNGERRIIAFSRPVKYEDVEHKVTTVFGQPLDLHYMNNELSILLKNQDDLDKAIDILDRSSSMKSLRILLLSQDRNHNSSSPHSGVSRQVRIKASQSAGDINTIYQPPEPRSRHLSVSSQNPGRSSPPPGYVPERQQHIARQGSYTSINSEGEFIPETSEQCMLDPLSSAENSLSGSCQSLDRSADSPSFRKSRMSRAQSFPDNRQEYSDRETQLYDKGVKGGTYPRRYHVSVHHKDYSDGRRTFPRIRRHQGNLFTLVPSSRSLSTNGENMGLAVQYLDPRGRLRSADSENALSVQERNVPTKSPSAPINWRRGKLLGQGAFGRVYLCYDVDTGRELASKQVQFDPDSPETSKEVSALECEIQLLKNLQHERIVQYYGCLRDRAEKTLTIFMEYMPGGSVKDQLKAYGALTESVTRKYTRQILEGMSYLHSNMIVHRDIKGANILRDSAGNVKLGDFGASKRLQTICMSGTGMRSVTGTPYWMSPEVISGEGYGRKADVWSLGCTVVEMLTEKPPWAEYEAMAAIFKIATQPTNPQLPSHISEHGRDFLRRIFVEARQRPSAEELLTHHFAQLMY
# Dynein transport = inhibitors of GR-EGFP nuclear translocation, primary screen, dynein cargo transport inhibitor project, imaging, high-content, 3617.4 mouse cells | test concentration mostly 20 µM; stimulated with dexamethasone, 1 µM; active compounds read low | z-score, hits read low | 0.47% of 220,000 active;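 active = plate z-score of nuclear minus cytoplasmic receptor signal below a set negative limit, without overly bright fluorescence or cell loss, cut at about -3.5 in these data, passing the limit was not always enough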;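 also: z-score of nuclear minus cytoplasmic ring GR-EGFP intensity difference per well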
#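 Also added: dexamethasone, 1.0 µM final. Medium: tet-free, stripped-serum medium. Detection: fixed, Hoechst-stained cells imaged at 10x for EGFP. Read-out: nuclear-to-cytoplasmic GR-EGFP distribution per well. Times: induction 48 h, compound 1 h, agonist 30 min.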
# Beta2AR agonist = beta2AR agonists driving receptor internalization, primary screen, cell-based, FAP fluorogen, flow cytometry. Beta-2 adrenergic receptor (Homo sapiens), P07550. Am2.2-beta2AR cells. response, % (test concentration not listed). 0.43% of 340,000 active. AID 504454, 2011;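 active = response above a set limit, near 3 SD of response in nonfluorescent compounds, cut at about 42% in these data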
# An asterisk follows results filed as active; · = no result shown; [ ] = dose if it differs, or a comment.
SMILES,MEKK2 WT-MEK5,ATG4B inh,MEKK2 mut-MEK5,MEKK3 PB1 HTS,Dynein transport,Beta2AR agonist
Cc1ccc(SC(C)C(=O)Nc2ccccc2-c2ccccc2)cc1 (stereo unspecified),91.0,30.6,-2.0,92.0,-0.322,10.1
CCOc1ccccc1C1NC(=O)c2ccccc2N1 (stereo unspecified),·,-2.2,·,·,·,9.8
CCN(CC)CCCN=C1N[C@@H](c2cccc(F)c2)C(C(=O)OC)=C(C)N1Cc1ccccc1,·,7.3,·,·,·,65.9*
Cc1ccccc1OCC(O)CN1CCC(C)CC1 (stereo unspecified),0.0*[inhibitor],5.3,-47.0,1.0*[inhibitor],-0.0445,-6.2
O=C(NCc1csc(-c2cccs2)n1)c1cccc(Cl)c1,100.0,-0.5,-5.0,93.0,-0.367,-14.9
COc1ccc(C(O)c2ncc(C(F)(F)F)cc2Cl)cc1 (stereo unspecified),102.0,-5.1,1.0,99.0,·,-10.2
CN(C)S(=O)(=O)c1ccc(NC(=O)COC(=O)c2ccccn2)cc1,94.0,7.1,-10.0,85.0,-0.601,5.3
CC(=O)C1CCC2C3CCC4=CC(=O)CCC4(C)C3(Br)C(=O)CC12C (stereo unspecified),·,-9.9,·,·,·,55.6*
Oc1ccc2ccccc2c1C=Nc1cc(C(F)(F)F)ccc1N1CCCC1,6.0*,-8.7,17.0,95.0,-0.971,-29.0
O=C(Nc1ccccn1)c1ccc(S(=O)(=O)N2CCCCCC2)cc1,·,5.0,·,·,·,-3.7
C=CCn1c(NC(=O)c2ccc(C)cc2)nc2ccccc21,106.0,8.1,19.0,106.0,·,-13.4
C#CCOCCOCCOCCNc1nc(N2CCN(C(=O)CCCCCCCCCCNC(=O)Cn3cc(CCCCCN)nn3)CC2)nc(N2CCN(C(=O)CCCCCCCCCCNC(=O)Cn3cc(C[C@@H](C)O)nn3)CC2)n1,·,-14.2,·,·,·,72.2*
O=C(NC1CCSc2ccccc21)c1cccc(S(=O)(=O)N2CCOCC2)c1 (stereo unspecified),·,-8.2,·,·,·,-3.5
CCc1ccc(OCC2c3cc(OC)c(OC)cc3CCN2C(=S)NCCOC)cc1 (stereo unspecified),106.0,-15.2,17.0,103.0,-0.8,-5.7
COc1ccc(N2C(=NC(=O)c3ccc(Br)cc3)SC3CS(=O)(=O)CC32)cc1 (stereo unspecified),·,-9.9,·,·,·,-4.8
COc1ccccc1/C=N/Nc1cc(C)nc2ccc(C)cc12,108.0,1.3,4.0,110.0,·,-2.3
CC1C/C(=C\c2cccnc2)C(=O)/C(=C/c2cccnc2)C1 (stereo unspecified),103.0,-3.0,0.0,103.0,-6.37*,13.2
Cc1ccc(C(C)C)c(OCC(=O)Nc2ccc3c(c2)nc(CCN2CCCCC2)n3C)c1,141.0*,2.5,12.0,103.0,·,23.5
Cc1ccc(C(=O)N2N=C(c3ccc(NS(C)(=O)=O)cc3)CC2c2cccs2)cc1 (stereo unspecified),101.0,-15.6,3.0,101.0,·,9.5
COc1cc(/C=C/c2cc[n+](C)cc2)ccc1OCC(=O)Nc1ccc(Cl)c(Cl)c1,237.0*,20.3,75.0*,111.0,·,23.9
C#CCOCCOCCOCCNc1nc(N2CCN(C(=O)CCCCCCCCCCNC(=O)[C@H](CCCCN)n3cc(C[C@@H](C)CC)nn3)CC2)nc(N2CCN(C(=O)CCCCCCCCCCNC(=O)[C@@H]([C@H](C)O)n3cc(C)nn3)CC2)n1,·,52.8*,·,·,·,76.6*
COc1ccc(CNCC(O)(c2ccccc2)c2ccc(F)cc2)cc1 (stereo unspecified),115.0,6.2,5.0,107.0,·,2.7
CC(C)(C)C1=CC(=O)C(=O)C(C(C)(C)C)=C1,99.0,-8.7,2.0,104.0,-1.36,110.0*
O=C(Nc1ccc(Cl)cc1Cl)c1cccc(N2C(=O)C=CC2=O)c1,·,-3.4,·,·,·,70.6*
CCOc1ccc2nc(N(CCN(C)C)C(=O)c3cc4ccccc4cc3OC)sc2c1,137.0*,-2.7,21.0,104.0,·,1.8
SMILES,MEKK2 WT-MEK5,ATG4B inh,MEKK2 mut-MEK5,MEKK3 PB1 HTS,Dynein transport,Beta2AR agonist
CCOC(=O)COc1ccccc1/C=C\[N+](=O)[O-],101.0,3.4,1.0,98.0,-3.56*,51.4*
C#CCOCCOCCOCCNc1nc(N2CCN(C(=O)CCCCCCCCCCNC(=O)Cn3cc(CCCCCN)nn3)CC2)nc(N2CCN(C(=O)CCCCCCCCCCNC(=O)[C@@H]([C@H](C)O)n3cc(C)nn3)CC2)n1,·,-21.1,·,·,·,55.0*
CCOC(=O)C1=C(CSc2nc3ccccc3s2)NC(=O)NC1c1cccc([N+](=O)[O-])c1 (stereo unspecified),95.0,-1.2,1.0,103.0,0.311,-12.4
CC(C)c1ccc(/C=C(\c2nc3ccccc3[nH]2)S(=O)(=O)c2ccccc2)cc1,99.0,-11.1,-2.0,98.0,-3.45,42.2*
C[C@H](NC(=O)c1[nH]cnc1C(=O)Nc1ccc(CNC(=O)OC(C)(C)C)cc1)C(=O)OCc1ccccc1,82.0,-11.8,2.0,87.0,-0.631,47.7*
Cc1ccc(C(=O)c2cc([N+](=O)[O-])ccc2N2CCOCC2)cc1C,111.0,-14.2,1.0,144.0*,0.149,-0.9
O=C(CC(O)CCc1ccccc1)c1ccc(O)cc1 (stereo unspecified),·,-21.2,·,·,·,1.7
CCCN(CC(=O)Nc1ccccc1OC)C(=O)c1ccc2[nH]c3c(c2c1)CC(C)CC3 (stereo unspecified),·,2.6,·,·,·,12.1
CN(C)c1ncc(C2=C(Cl)C(=O)C(N3CCCC3)=C(Cl)C2=O)s1,89.0,12.0,-6.0,87.0,-4.61,75.7*
COc1ccc(NS(=O)(=O)c2ccc(N3CCOCC3)c(NC(=O)c3ccc(F)cc3)c2)cc1,102.0,0.8,-2.0,103.0,-0.117,-0.4
CC(C)(C)c1ccc(C2CC2C(=O)N/N=C\c2ccc[nH]2)cc1 (stereo unspecified),89.0,15.0,-8.0,101.0,-0.428,54.0*
Cc1ccc(C)c(OCC(O)CN2CCC(CN3C(=O)c4cccc5cccc(c45)C3=O)CC2)c1 (stereo unspecified),162.0*,-34.3,6.0,112.0,-0.0649,-4.2
Cc1ccc(-c2csc3nc4c5ccccc5c(NCCCN(C)C)nn4c(=O)c23)cc1,195.0*,13.6,65.0*,107.0,-6.02,24.6
CCOC(=O)c1ccc(NC(=S)N(CCCN2CCCC2)Cc2cccs2)cc1,124.0,-15.6,9.0,107.0,-0.517,8.0
Cc1cc(C)nc(N/N=C/c2ccccc2OCc2ccc([N+](=O)[O-])cc2)n1,101.0,-7.3,-2.0,96.0,0.077,96.7*
CS(=O)(=O)Nc1cccc(C2=NN(S(=O)(=O)c3ccc(F)cc3)C(c3cccs3)C2)c1 (stereo unspecified),7.0*,-8.4,6.0,103.0,-0.629,7.2
C#CCOCCOCCOCCNc1nc(N2CCN(C(=O)CCCCCCCCCCNC(=O)Cn3cc(C[C@@H](C)O)nn3)CC2)nc(N2CCN(C(=O)CCCCCCCCCCNC(=O)[C@@H]([C@H](C)CC)n3cc(CCCCCN)nn3)CC2)n1,·,25.2,·,·,·,95.4*
N#C/C(=C/c1cn(-c2ccccc2)nc1-c1cccc(OCc2ccc(F)cc2)c1)C(=O)NCCCn1ccnc1,131.0,-8.5,3.0,172.0*,0.495,18.2

# Screening results deposited in PubChem by several laboratories.
